Laboratory results: publication PMC10759174 (RSC Advances, 2024)

What was measured:
[1] = DPPH free radical scavenging assay; conditions: at a concentration of 1000 μg mL^−1
Summary of the method: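 DPPH 0.1 mM in ethanol, 1 mL, added to 3 mL of test compound solution in ethanol at 1000 μg mL−1. The mixture was shaken vigorously, left 30 min at room temperature, and absorbance read at 517 nm. Ascorbic acid served as reference, run in triplicate. % scavenging = (A0 − A1)/A0 × 100, where A0 is control-reaction absorbance and A1 is absorbance with sample.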

ovine COX-1 = target: T1, ovine COX-1 (Ovis aries, UniProt P05979); assay: COX-1 inhibitor screening assay kit; type: biochemical
T1 sequence (P05979 25-600): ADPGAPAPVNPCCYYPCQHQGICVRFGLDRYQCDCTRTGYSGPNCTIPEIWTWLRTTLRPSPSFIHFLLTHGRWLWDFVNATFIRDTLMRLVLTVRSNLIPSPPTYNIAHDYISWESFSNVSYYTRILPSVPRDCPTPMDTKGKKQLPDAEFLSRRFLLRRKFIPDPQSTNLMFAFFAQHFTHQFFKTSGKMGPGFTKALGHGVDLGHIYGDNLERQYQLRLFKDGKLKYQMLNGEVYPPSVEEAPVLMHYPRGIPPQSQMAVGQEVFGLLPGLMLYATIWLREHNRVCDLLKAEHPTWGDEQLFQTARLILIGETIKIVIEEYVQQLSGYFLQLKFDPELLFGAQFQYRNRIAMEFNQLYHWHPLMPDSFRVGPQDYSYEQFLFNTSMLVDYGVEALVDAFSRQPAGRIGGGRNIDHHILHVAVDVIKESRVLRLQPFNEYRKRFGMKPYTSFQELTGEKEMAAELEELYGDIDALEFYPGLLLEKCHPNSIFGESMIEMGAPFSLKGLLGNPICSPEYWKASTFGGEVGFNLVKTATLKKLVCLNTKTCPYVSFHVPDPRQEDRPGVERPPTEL

human recombinant COX-2 = target: T2, human recombinant COX-2 (Homo sapiens, UniProt P35354); assay: COX-2 inhibitor screening assay kit; type: biochemical; conditions: for IC50 COX-1/COX-2 (in vitro COX-2 selectivity index): IC50 of COX-1/COX-2
T2 sequence (P35354 18-604): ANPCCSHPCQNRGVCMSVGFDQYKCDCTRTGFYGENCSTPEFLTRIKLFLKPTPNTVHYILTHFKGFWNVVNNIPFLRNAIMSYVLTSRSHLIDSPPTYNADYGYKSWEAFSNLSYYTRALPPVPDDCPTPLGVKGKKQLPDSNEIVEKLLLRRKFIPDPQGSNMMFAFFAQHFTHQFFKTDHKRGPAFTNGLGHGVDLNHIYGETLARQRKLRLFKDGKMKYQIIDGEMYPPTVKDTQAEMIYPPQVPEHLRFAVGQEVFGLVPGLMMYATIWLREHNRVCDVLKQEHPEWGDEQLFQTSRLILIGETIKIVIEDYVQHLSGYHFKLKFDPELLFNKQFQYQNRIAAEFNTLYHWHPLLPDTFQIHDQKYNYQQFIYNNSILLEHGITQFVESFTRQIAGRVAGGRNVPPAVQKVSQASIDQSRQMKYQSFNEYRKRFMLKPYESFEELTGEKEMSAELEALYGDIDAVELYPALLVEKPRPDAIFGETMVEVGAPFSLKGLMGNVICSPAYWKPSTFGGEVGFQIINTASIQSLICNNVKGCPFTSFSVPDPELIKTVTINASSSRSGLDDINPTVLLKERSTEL

| SMILES | DPPH scavenging% [1] | IC50 (ovine COX-1) | IC50 (human recombinant COX-2) | IC50 COX-1/COX-2 (in vitro COX-2 selectivity index) (human recombinant COX-2) | DPPH scavenging% ([1]; listed as Comp. 4) | DPPH scavenging% ([1]; listed as Comp. 11) |
| --- | --- | --- | --- | --- | --- | --- |
| O=C1O[C@H]([C@@H](O)CO)C(O)=C1O [Ascorbic acid, ascorbic acid, reference compound] | 97% |  |  |  |  |  |
| NC1=NC(=S)NC12CCCCC2 [Compound 4, 4-Amino-1,3-diazaspiro[4.5]dec-3-ene-2-thione] |  | 7.5 µM | 0.135 µM | 55.56 µM | 61.1% |  |
| O=C1CCC(=O)C2(CCCCC2)N1 [Compound 6, 1-Azaspiro[5.5]undecane-2,5-dione] | 74.4% | 11.5 µM | 0.089 µM | 129.21 µM |  |  |
| O=C1NC2(CCCCC2)c2nc3c(c(-c4ccccc4)c21)CCCC3 [Compound 11, 9′-Phenyl-5′,6′,7′,8′-tetrahydrospiro[cyclohexane-1,3′-pyrrolo[3,4-b]quinolin]-1′(2′H)-one] |  | 10.5 µM | 0.06 µM | 175.00 µM |  | 86.1% |
| O=C1NC2(CCCCC2)c2[nH]c(=S)nc(-c3ccccc3)c21 [Compound 14, 4′-Phenyl-2′-thioxo-1′,2′-dihydrospiro[cyclohexane-1,7′-pyrrolo[3,4-d]pyrimidin]-5′(6′H)-one] | 66.5% | 6 µM | 0.08 µM | 75.00 µM |  |  |
| Cc1cc(-c2ccccc2)c2c(n1)C1(CCCCC1)NC2=O [Compound 17, 2′-Methyl-4′-phenylspiro[cyclohexane-1,7′-pyrrolo[3,4-b]pyridin]-5′(6′H)-one] |  | 8 µM | 0.099 µM | 80.81 µM |  |  |
